From ChEMBL document CHEMBL1240350, “In vitro activity of CEM-101 against Streptococcus pneumoniae and Streptococcus pyogenes with defined macrolide resistance mechanisms” (Antimicrob Agents Chemother, 2010) come the findings set out here.

Assay [1] concerns Streptococcus pyogenes. Briefly: Antibacterial activity against macrolide-resistant Streptococcus pyogenes 2094 harboring erm(A) gene after 5 passages following overnight incubation by agar dilution method. (In agar dilution the substance is mixed into plates at graded concentrations.)
In assay [2] the test system is Streptococcus pneumoniae. Briefly: Antibacterial activity against macrolide-resistant Streptococcus pneumoniae 3009 harboring mutation in 23S rRNA after 25 passages following overnight incubation by agar dilution method. It counts as functional.
Assay [3] relates to Streptococcus pneumoniae. Briefly: Antibacterial activity against macrolide-susceptible Streptococcus pneumoniae 1077 after 50 passages following overnight incubation by agar dilution method. Type of assay: functional.
In assay [4] the test system is Streptococcus pyogenes. Kind of assay: Antibacterial activity against macrolide-resistant Streptococcus pyogenes 2094 harboring erm(A) gene after 6 passages following overnight incubation by agar dilution method.
Assay [5] concerns Streptococcus pneumoniae. Kind of assay: Antibacterial activity against macrolide-susceptible Streptococcus pneumoniae 7127 harboring S20N mutation in L4 ribosomal protein and A105V mutation in L22 ribosomal protein after 15 passages following overnight incubation by agar dilution method. It counts as functional.
The subject of assay [6] is Streptococcus pyogenes. Kind of assay: Antibacterial activity against macrolide-resistant Streptococcus pyogenes 2094 harboring erm(A) gene after 34 passages following overnight incubation by agar dilution method.
Assay [7] has as its system Streptococcus pneumoniae. Briefly: Antibacterial activity against macrolide-susceptible Streptococcus pneumoniae 7127 harboring S20N mutation in L4 ribosomal protein and A105V mutation in L22 ribosomal protein after 43 passages following overnight incubation by agar dilution method. It counts as functional.
Assay [8] deals with Streptococcus pneumoniae. Kind of assay: Antibacterial activity against macrolide-susceptible Streptococcus pneumoniae 7127 harboring S20N mutation in L4 ribosomal protein and A105V mutation in L22 ribosomal protein after 16 passages following overnight incubation by agar dilution method. Type of assay: functional.
Assay [9] concerns Streptococcus pneumoniae. Kind of assay: Antibacterial activity against macrolide-resistant Streptococcus pneumoniae 1076 harboring erm(B) and mef(A) gene after 14 passages following overnight incubation by agar dilution method. It counts as functional.
Assay [10] relates to Streptococcus pneumoniae. Briefly: Antibacterial activity against macrolide-susceptible Streptococcus pneumoniae 7127 harboring S20N mutation in L4 ribosomal protein and A105V mutation in L22 ribosomal protein after 38 passages following overnight incubation […]. Type of assay: functional. The essentials: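 S. pneumoniae parental strains were passaged daily in subinhibitory drug concentrations in cation-adjusted Mueller-Hinton broth with 5% lysed horse blood. Each passage was seeded from the tube 1 to 2 dilutions below the MIC whose turbidity matched the growth control. MICs of resistant clones were measured by CLSI macrodilution. Parent and clone identity was confirmed by PFGE of SmaI-digested DNA.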

Values after ≈ are worked out from the molar mass of the structure shown.

For orientation: MIC means the smallest concentration in the dilution series that meets the test's criterion for growth inhibition. A lower MIC goes with greater potency. Turning to `CC[C@H]1OC(=O)[C@H](C)[C@@H](O[C@H]2C[C@@](C)(OC)[C@@H](O)[C@H](C)O2)[C@H](C)[C@@H](O[C@@H]2O[C@H](C)C[C@H](N(C)C)[C@H]2O)[C@](C)(O)C[C@@H](C)CN(C)[C@H](C)[C@@H](O)[C@]1(C)O` [AZITHROMYCIN], the MIC in [1] was greater than 64 µg/mL.

As for `CC[C@H]1OC(=O)[C@H](C)[C@@H](O[C@H]2C[C@@](C)(OC)[C@@H](O)[C@H](C)O2)[C@H](C)[C@@H](O[C@@H]2O[C@H](C)C[C@H](N(C)C)[C@H]2O)[C@](C)(OC)C[C@@H](C)C(=O)[C@H](C)[C@@H](O)[C@]1(C)O` [CLARITHROMYCIN], the MIC in [2] was greater than 64 µg/mL; in assay [3], 0.008 µg/mL (≈ 0.0107 µM); in assay [4], greater than 64 µg/mL; in assay [5], 16 µg/mL (≈ 21.4 µM).

As for `CCC[C@@H]1C[C@@H](C(=O)N[C@@H]([C@H]2O[C@H](SC)[C@H](O)[C@@H](O)[C@H]2O)[C@H](C)Cl)N(C)C1` [CLINDAMYCIN], the MIC is greater than 64 µg/mL in [6] and 0.25 µg/mL (≈ 0.588 µM) in [7].

Take `CC[C@H]1OC(=O)[C@@](C)(F)C(=O)[C@H](C)[C@@H](O[C@@H]2O[C@H](C)C[C@H](N(C)C)[C@H]2O)[C@](C)(OC)C[C@@H](C)C(=O)[C@H](C)[C@H]2N(CCCCn3cc(-c4cccc(N)c4)nn3)C(=O)O[C@]12C` [SOLITHROMYCIN]: the minimal inhibitory concentration (MIC) in assay [8] stood at 0.125 µg/mL (≈ 0.148 µM).

As to `CC[C@H]1OC(=O)[C@H](C)C(=O)[C@H](C)[C@@H](O[C@@H]2O[C@H](C)C[C@H](N(C)C)[C@H]2O)[C@](C)(OC)C[C@@H](C)C(=O)[C@H](C)[C@H]2N(CCCCn3cnc(-c4cccnc4)c3)C(=O)O[C@]12C` [TELITHROMYCIN], the MIC was greater than 64 µg/mL in assay [9] and 0.06 µg/mL (≈ 0.0739 µM) in assay [10].
